Results on two molecules are retold here after ChEMBL document CHEMBL2057083, “Development of new carbon-11 labelled radiotracers for imaging GABAA- and GABAB-benzodiazepine receptors” (Bioorg Med Chem, 2012).

The nature of data set [1]: Lipophilicity, log D in octanol/buffer at pH 7.4 by shake-flask method.
The test system of data set [2] is Thalamus. As to the kind of experiment: Biodistribution in Sprague-Dawley rat thalamus at 37 MBq, iv measured 15 mins post injection. It is filed as ADME, organism-based. To be noted: in vivo, 0.25 h. In outline: (§1)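 Conscious rats received the radiotracer by tail-vein injection and were killed by decapitation at the stated time. Brains were removed, and regions were excised, blotted, weighed and counted for radioactivity. Uptake is given as decay-corrected %ID/g.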

Data set [3] has as its system Cerebellum. As to the kind of experiment: Biodistribution in Sprague-Dawley rat cerebellum at 37 MBq, iv measured 5 mins post injection. Type of data set: ADME, organism-based. To be noted: in vivo.
In data set [4] the test system is Brain. The data set can be described thus: Biodistribution in Sprague-Dawley rat rest of brain at 37 MBq, iv measured 60 mins post injection. It is filed as ADME, organism-based. To be noted: in vivo, 1 h.
The test system of data set [5] is Striatum. The data set can be described thus: Biodistribution in Sprague-Dawley rat striatum at 37 MBq, iv measured 60 mins post injection. It is filed as ADME, organism-based. The settings on record: in vivo, 1 h.
In data set [6] the test system is Brain. The data set can be described thus: Biodistribution in Sprague-Dawley rat rest of brain at 37 MBq, iv measured 15 mins post injection. Type of data set: ADME, organism-based. The settings on record: in vivo, 0.25 h.
Data set [7] relates to Striatum. The data set can be described thus: Biodistribution in Sprague-Dawley rat striatum at 37 MBq, iv measured 30 mins post injection. It is filed as ADME, organism-based. To be noted: in vivo, 0.5 h.
The test system of data set [8] is Blood. As to the kind of experiment: Biodistribution in Sprague-Dawley rat blood at 37 MBq, iv measured 5 mins post injection. It is filed as ADME, organism-based. To be noted: in vivo.
In data set [9] the test system is Rattus norvegicus. As to the kind of experiment: Biodistribution in Sprague-Dawley rat hipothalamus at 37 MBq, iv measured 5 mins post injection. It is filed as ADME, organism-based, Hypothalamus. The settings on record: in vivo. In outline: as §1
Data set [10] relates to Rattus norvegicus. As to the kind of experiment: Biodistribution in Sprague-Dawley rat hipothalamus at 37 MBq, iv measured 2 mins post injection. To be noted: in vivo. It is filed as ADME, organism-based, Hypothalamus.
Data set [11] deals with Thalamus. As to the kind of experiment: Biodistribution in Sprague-Dawley rat thalamus at 37 MBq, iv measured 2 mins post injection. Type of data set: ADME, organism-based. To be noted: in vivo.
The test system of data set [12] is Brain. As to the kind of experiment: Biodistribution in Sprague-Dawley rat rest of brain at 37 MBq, iv measured 5 mins post injection. It is filed as ADME, organism-based. The settings on record: in vivo.
Data set [13] relates to Blood. The data set can be described thus: Biodistribution in Sprague-Dawley rat blood at 37 MBq, iv measured 30 mins post injection. It is filed as ADME, organism-based. The settings on record: in vivo, 0.5 h.
Data set [14] has as its system Hippocampus. The data set can be described thus: Biodistribution in Sprague-Dawley rat hippocampus at 37 MBq, iv measured 30 mins post injection. Type of data set: ADME, organism-based. To be noted: in vivo, 0.5 h.
Data set [15] concerns Rattus norvegicus. The data set can be described thus: Biodistribution in Sprague-Dawley rat cortex (rest) at 37 MBq, iv measured 30 mins post injection. It is filed as ADME, organism-based. To be noted: in vivo, 0.5 h.
In data set [16] the test system is Rattus norvegicus. The data set can be described thus: Biodistribution in Sprague-Dawley rat cortex (front) at 37 MBq, iv measured 15 mins post injection. To be noted: in vivo, 0.25 h. It is filed as ADME, organism-based.
The test system of data set [17] is Rattus norvegicus. The data set can be described thus: Biodistribution in Sprague-Dawley rat hipothalamus at 37 MBq, iv measured 15 mins post injection. Type of data set: ADME, organism-based, Hypothalamus. To be noted: in vivo, 0.25 h. In outline:
as §1

In data set [18] the test system is Striatum. As to the kind of experiment: Biodistribution in Sprague-Dawley rat striatum at 37 MBq, iv measured 15 mins post injection. It is filed as ADME, organism-based. The settings on record: in vivo, 0.25 h.
Data set [19] has as its system Rattus norvegicus. As to the kind of experiment: Biodistribution in Sprague-Dawley rat hipothalamus at 37 MBq, iv measured 60 mins post injection. It is filed as ADME, organism-based, Hypothalamus. The settings on record: in vivo, 1 h. In outline:
as §1

Data set [20] has as its system Striatum. The data set can be described thus: Biodistribution in Sprague-Dawley rat striatum at 37 MBq, iv measured 2 mins post injection. The settings on record: in vivo. It is filed as ADME, organism-based.
In data set [21] the test system is Blood. As to the kind of experiment: Biodistribution in Sprague-Dawley rat blood at 37 MBq, iv measured 2 mins post injection. Type of data set: ADME, organism-based. To be noted: in vivo.
Data set [22] has as its system Hippocampus. The data set can be described thus: Biodistribution in Sprague-Dawley rat hippocampus at 37 MBq, iv measured 2 mins post injection. The settings on record: in vivo. Type of data set: ADME, organism-based.
Data set [23] concerns Blood. As to the kind of experiment: Biodistribution in Sprague-Dawley rat blood at 37 MBq, iv measured 60 mins post injection. Type of data set: ADME, organism-based. To be noted: in vivo, 1 h.
Data set [24] has as its system Rattus norvegicus. The data set can be described thus: Biodistribution in Sprague-Dawley rat cortex (front) at 37 MBq, iv measured 5 mins post injection. It is filed as ADME, organism-based. To be noted: in vivo.
Data set [25] concerns Thalamus. The data set can be described thus: Biodistribution in Sprague-Dawley rat thalamus at 37 MBq, iv measured 30 mins post injection. It is filed as ADME, organism-based. The settings on record: in vivo, 0.5 h. In outline: as §1
For data set [26], the system named is Cerebellum. As to the kind of experiment: Biodistribution in Sprague-Dawley rat cerebellum at 37 MBq, iv measured 2 mins post injection. Type of data set: ADME, organism-based. To be noted: in vivo.
For data set [27], the system named is Hippocampus. As to the kind of experiment: Biodistribution in Sprague-Dawley rat hippocampus at 37 MBq, iv measured 60 mins post injection. Type of data set: ADME, organism-based. The settings on record: in vivo, 1 h.
Data set [28] relates to Rattus norvegicus. As to the kind of experiment: Biodistribution in Sprague-Dawley rat cortex (rest) at 37 MBq, iv measured 15 mins post injection. The settings on record: in vivo, 0.25 h. Type of data set: ADME, organism-based.
In data set [29] the test system is Blood. As to the kind of experiment: Biodistribution in Sprague-Dawley rat blood at 37 MBq, iv measured 15 mins post injection. Type of data set: ADME, organism-based. The settings on record: in vivo, 0.25 h.
Data set [30] concerns Striatum. As to the kind of experiment: Biodistribution in Sprague-Dawley rat striatum at 37 MBq, iv measured 5 mins post injection. Type of data set: ADME, organism-based. To be noted: in vivo.
Data set [31] deals with Thalamus. The data set can be described thus: Biodistribution in Sprague-Dawley rat thalamus at 37 MBq, iv measured 60 mins post injection. Type of data set: ADME, organism-based. To be noted: in vivo, 1 h. An outline of the steps: as §1
Data set [32] has as its system Rattus norvegicus. The data set can be described thus: Biodistribution in Sprague-Dawley rat cortex (front) at 37 MBq, iv measured 60 mins post injection. The settings on record: in vivo, 1 h. It is filed as ADME, organism-based.
Data set [33] concerns Thalamus. The data set can be described thus: Biodistribution in Sprague-Dawley rat thalamus at 37 MBq, iv measured 5 mins post injection. It is filed as ADME, organism-based. The settings on record: in vivo. In outline: as §1
Data set [34] deals with Brain. The data set can be described thus: Biodistribution in Sprague-Dawley rat rest of brain at 37 MBq, iv measured 30 mins post injection. It is filed as ADME, organism-based. The settings on record: in vivo, 0.5 h.
Data set [35] has as its system Cerebellum. As to the kind of experiment: Biodistribution in Sprague-Dawley rat cerebellum at 37 MBq, iv measured 15 mins post injection. Type of data set: ADME, organism-based. To be noted: in vivo, 0.25 h.
Data set [36] deals with Hippocampus. As to the kind of experiment: Biodistribution in Sprague-Dawley rat hippocampus at 37 MBq, iv measured 5 mins post injection. It is filed as ADME, organism-based. To be noted: in vivo.
For data set [37], the system named is Cerebellum. The data set can be described thus: Biodistribution in Sprague-Dawley rat cerebellum at 37 MBq, iv measured 30 mins post injection. To be noted: in vivo, 0.5 h. Type of data set: ADME, organism-based.
For data set [38], the system named is Rattus norvegicus. The data set can be described thus: Biodistribution in Sprague-Dawley rat cortex (rest) at 37 MBq, iv measured 2 mins post injection. It is filed as ADME, organism-based. To be noted: in vivo.
Data set [39] relates to Hippocampus. As to the kind of experiment: Biodistribution in Sprague-Dawley rat hippocampus at 37 MBq, iv measured 15 mins post injection. It is filed as ADME, organism-based. The settings on record: in vivo, 0.25 h.
Data set [40] has as its system Rattus norvegicus. The data set can be described thus: Biodistribution in Sprague-Dawley rat cortex (rest) at 37 MBq, iv measured 5 mins post injection. The settings on record: in vivo. It is filed as ADME, organism-based.
In data set [41] the test system is Rattus norvegicus. The data set can be described thus: Biodistribution in Sprague-Dawley rat cortex (front) at 37 MBq, iv measured 2 mins post injection. Type of data set: ADME, organism-based. To be noted: in vivo.
Data set [42] relates to Rattus norvegicus. The data set can be described thus: Biodistribution in Sprague-Dawley rat cortex (rest) at 37 MBq, iv measured 60 mins post injection. Type of data set: ADME, organism-based. To be noted: in vivo, 1 h.
Data set [43] concerns Brain. As to the kind of experiment: Biodistribution in Sprague-Dawley rat rest of brain at 37 MBq, iv measured 2 mins post injection. Type of data set: ADME, organism-based. The settings on record: in vivo.
The subject of data set [44] is Rattus norvegicus. As to the kind of experiment: Biodistribution in Sprague-Dawley rat cortex (front) at 37 MBq, iv measured 30 mins post injection. It is filed as ADME, organism-based. The settings on record: in vivo, 0.5 h.
Data set [45] concerns Cerebellum. The data set can be described thus: Biodistribution in Sprague-Dawley rat cerebellum at 37 MBq, iv measured 60 mins post injection. Type of data set: ADME, organism-based. To be noted: in vivo, 1 h.
The test system of data set [46] is Rattus norvegicus. The data set can be described thus: Biodistribution in Sprague-Dawley rat hipothalamus at 37 MBq, iv measured 30 mins post injection. Type of data set: ADME, organism-based, Hypothalamus. To be noted: in vivo, 0.5 h. An outline of the steps:
as §1

As to `Cc1nc(O[11CH3])ccc1-c1cccc2c(N)c3c(nc12)CN(C1CCC1)C3=O`, the logD (in general, lipophilicity at a set pH, counting ionised and neutral species) in data set [1] stood at 4.12.
As for `CC(NCCC(c1ccccc1)c1ccccc1)c1ccc(O[11CH3])c(Cl)c1` (racemic), the Drug uptake turned out to be 0.13 % ID/g in the data set with Thalamus [2]; 0.14 % ID/g in the data set on Cerebellum [3]; 0.11 % ID/g in the data set on Brain [4]; 0.11 % ID/g in the data set on Striatum [5]; 0.11 % ID/g with Brain [6]; 0.12 % ID/g with Striatum [7]. The Drug uptake in the data set on Blood [8] is 0.12 % ID/g; with Rattus norvegicus [9], 0.11 % ID/g; with Rattus norvegicus [10], 0.11 % ID/g; in the data set with Thalamus [11], 0.1 % ID/g; in the data set with Brain [12], 0.11 % ID/g; in the data set on Blood [13], 0.09 % ID/g. The Drug uptake was determined as 0.11 % ID/g in the data set on Hippocampus [14]; 0.13 % ID/g in the data set with Rattus norvegicus [15]; 0.14 % ID/g in the data set with Rattus norvegicus [16]; 0.1 % ID/g with Rattus norvegicus [17]; 0.12 % ID/g in the data set with Striatum [18]; 0.11 % ID/g in the data set with Rattus norvegicus [19]. Besides, the Drug uptake turned out to be 0.1 % ID/g in the data set with Striatum [20]; 0.18 % ID/g in the data set with Blood [21]; 0.08 % ID/g with Hippocampus [22]; 0.13 % ID/g in the data set on Blood [23]; 0.13 % ID/g in the data set on Rattus norvegicus [24]; 0.12 % ID/g in the data set with Thalamus [25]. Further, the Drug uptake in the data set with Cerebellum [26] was determined as 0.13 % ID/g; in the data set with Hippocampus [27] it was 0.11 % ID/g; in the data set with Rattus norvegicus [28] it was 0.13 % ID/g; in the data set on Blood [29] it was 0.87 % ID/g; in the data set with Striatum [30], 0.11 % ID/g; with Thalamus [31] it was 0.14 % ID/g. Besides, the Drug uptake in the data set on Rattus norvegicus [32] was 0.13 % ID/g; in the data set with Thalamus [33], 0.12 % ID/g; in the data set with Brain [34], 0.12 % ID/g; with Cerebellum [35], 0.12 % ID/g; in the data set with Hippocampus [36], 0.1 % ID/g; with Cerebellum [37], 0.13 % ID/g. The Drug uptake is 0.13 % ID/g in the data set on Rattus norvegicus [38]; 0.1 % ID/g in the data set on Hippocampus [39]; 0.13 % ID/g in the data set with Rattus norvegicus [40]; 0.12 % ID/g with Rattus norvegicus [41]; 0.13 % ID/g in the data set on Rattus norvegicus [42]; 0.1 % ID/g with Brain [43]. Also, the Drug uptake with Rattus norvegicus [44] stood at 0.14 % ID/g; with Cerebellum [45], 0.11 % ID/g; in the data set with Rattus norvegicus [46], 0.1 % ID/g. In data set [1], the pH-dependent lipophilicity (logD) came to 3.2.
